Out of some 340,000 compounds screened, about 540 (0.16%) were called active.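 How the source made its calls: active means inhibition above about 35% when tested at 20 µM (limit read from the data); inactive means the rest.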 The entries come from a sample that favours actives as a whole.

Inhibition data for 87 compounds are collected here from PubChem BioAssay AID493160 (Sanford-Burnham Center for Chemical Genomics, 2011).

The target in the assay is Hexokinase HKDC1 (Homo sapiens) (UniProt Q2TB90). Put plainly: HKDC1 hexokinase inhibitors, primary screen, biochemical, fluorescence, uHTS (AID 493160).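 Further: plate controls were DMSO wells with enzyme for no effect and DMSO wells lacking enzyme for full effect.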 The note with it: recombinant HKDC1, G6PDH/diaphorase resazurin coupled fluorescence; at 20 µM; stronger effect = higher value. The procedure, abridged: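 Test system: HK5 enzyme. Quantity: 5 µg/mL HK5 final. Reagent: glucose and ATP substrates. Schedule: 90 min reaction incubation at room temperature, dark. Technique: resazurin-to-resorufin fluorescence via G6PDH and diaphorase coupling, 525/613 nm. Control set: DMSO wells with and without enzyme mix.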
Chain of Hexokinase HKDC1 (Homo sapiens) (Q2TB90 whole entry, looked up): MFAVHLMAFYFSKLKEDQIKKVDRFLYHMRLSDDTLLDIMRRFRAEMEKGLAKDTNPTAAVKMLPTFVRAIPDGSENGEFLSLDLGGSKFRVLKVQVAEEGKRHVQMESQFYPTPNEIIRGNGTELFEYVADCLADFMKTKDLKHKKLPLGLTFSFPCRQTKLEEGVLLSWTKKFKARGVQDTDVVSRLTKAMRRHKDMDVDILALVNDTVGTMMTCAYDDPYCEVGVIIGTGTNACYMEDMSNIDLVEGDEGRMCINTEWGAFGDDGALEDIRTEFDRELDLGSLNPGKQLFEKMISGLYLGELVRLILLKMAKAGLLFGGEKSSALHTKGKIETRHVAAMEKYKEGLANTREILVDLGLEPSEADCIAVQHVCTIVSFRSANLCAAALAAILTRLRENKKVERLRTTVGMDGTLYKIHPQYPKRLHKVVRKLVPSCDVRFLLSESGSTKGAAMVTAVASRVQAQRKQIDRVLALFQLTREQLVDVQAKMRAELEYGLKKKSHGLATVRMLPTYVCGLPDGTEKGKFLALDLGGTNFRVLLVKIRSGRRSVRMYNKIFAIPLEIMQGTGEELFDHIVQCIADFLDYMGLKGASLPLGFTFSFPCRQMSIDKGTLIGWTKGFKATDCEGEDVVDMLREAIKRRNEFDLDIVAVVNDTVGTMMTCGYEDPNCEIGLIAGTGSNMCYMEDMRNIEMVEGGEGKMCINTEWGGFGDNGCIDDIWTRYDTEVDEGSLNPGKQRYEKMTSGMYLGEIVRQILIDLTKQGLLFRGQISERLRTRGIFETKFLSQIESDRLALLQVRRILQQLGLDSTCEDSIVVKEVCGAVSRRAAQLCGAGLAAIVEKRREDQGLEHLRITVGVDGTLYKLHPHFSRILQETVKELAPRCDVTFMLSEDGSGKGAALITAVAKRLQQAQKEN
A general note: Alamar Blue is a resazurin reagent that responds to reducing activity.
For orientation: inhibition means the relative decrease from the control value, in per cent. As to `CC(C)C[C@H](NC(=O)N1CC(=O)Nc2ccccc21)C(=O)N[C@H](Cc1ccccc1)C(=O)O`, the inhibition was -0.33% (inactive).
On to `CCN(CC)C(=O)[C@H]1CC(CC(=O)NCc2ccco2)C(=O)N2CCc3c([nH]c4ccccc34)[C@]12C` (some centres not stated), for which the inhibition is -4.97% (inactive).
The value for `O=C(O)CCn1cc(/C=C/C(=O)c2ccc(Cl)cc2)c(-c2cccc(Br)c2)n1` was 17.1% (inactive).
On to `CCOc1ccc(N2C(=O)CN(c3cccc4ccccc34)C2=S)cc1`, for which the inhibition is -10.4% (inactive).
The value for `CC1(C)OC(=O)C(=CSc2ccc(C(C)(C)C)cc2)C(=O)O1` was -2.23% (inactive).
The value for `N#Cc1ccc(C2N=C(c3ccccc3)NO2)cc1` (configuration not stated) was 0.41% (inactive).
Then `Cc1ccc(OS(=O)Nc2cccc3nccnc23)cc1` (configuration not stated), with 6.4% (inactive).
On to `CC(Cc1cccs1)N(Cc1ccc(Cl)cc1)C(=O)c1ccncc1` (configuration not stated), for which the inhibition is 3.31% (inactive).
For `COc1ccc(N2CCN(C(=O)C3CCN(C(=O)c4ccccc4Cl)CC3)CC2)cc1`, the inhibition is -1.69% (inactive).
Then `O=[N+]([O-])c1ccc(N2CCN(c3ccc(F)cc3)CC2)cn1`, with 3.5% (inactive); and `CC(=O)c1c(C)[nH]c(C(=O)COC(=O)c2cccc(S(=O)(=O)N(C)c3ccccc3)c2)c1C`, with 16.7% (inactive); and `O=C(COC(=O)Cn1cnc2ccccc2c1=O)NCc1ccccc1Cl`, with -10.3% (inactive).
The value for `CCCc1nc2oc3c(=O)[nH]cnc3c2c2c1COC(C)(C)C2` was 27.4% (inactive); that for `COc1ccc(C(=O)COC(=O)Cn2cnc3c2c(=O)n(C)c(=O)n3C)c(OC)c1` was -0.76% (inactive); that for `COc1ccccc1CNC(=O)[C@@H]1CCCN1C(=O)[C@@H]1Cc2ccccc2CN1C(=O)OC(C)(C)C` was 3.72% (inactive).
`Cc1onc(-c2ccc(Cl)cc2)c1-c1ccnn1S(=O)(=O)c1ccc(Cl)cc1`: the inhibition is 0.4% (inactive).
On to `CC1CCN(S(=O)(=O)c2ccc(S(=O)(=O)NCc3cccnc3)cc2)CC1`, for which the inhibition is -6.19% (inactive).
The value for `O=C(Cn1c2[n+](c3ccc(C(F)(F)F)cc31)CCCCC2)Nc1c(F)cccc1F` was 1.03% (inactive).
For `COc1ccc(CN2CC(C(=O)NCCc3ccc(Cl)cc3)CC2=O)cc1` (configuration not stated), the inhibition was -3.16% (inactive).
Then `CC(=O)N(CC1CCCO1)C1(C(=O)NC2CCCC2)CCCCC1` (configuration not stated), with 2.48% (inactive); and `O=C(Nc1cc(-c2nn(CC(=O)N3CCCCC3)c(=O)c3ccccc23)ccc1N1CCOCC1)c1ccc(Cl)cc1`, with -2.81% (inactive); and `CC12CN(NC(=O)c3ccc(Cl)cc3)C3(C#N)CC1CCC23C` (configuration not stated), with -3.27% (inactive).
Regarding `CCC(C)NC(=O)c1cc(Cl)ccc1OC` (configuration not stated), the inhibition is -12.3% (inactive).
The value for `Cc1nc2ccc(N)nc2nc1C` was -5.39% (inactive); that for `CCCCCC1CC(COc2ccccc2)OC1=O` (configuration not stated) was -1.3% (inactive); that for `CC(C)=CC(=O)Nc1nnc(-c2ccc(F)cc2)s1` was 6.59% (inactive).
Then `Cc1c(-c2ccccc2)cn2c1-c1ccc(C)n1CC2`, with 1.47% (inactive); and `Nc1ccc2nc3c(=O)[nH]c(=S)[nH]c3nc2c1`, with 69.9% (active); and `CCOC(=O)CCP(=O)(O)C(O)(c1ccccc1)c1ccccc1`, with -11.5% (inactive).
`CC(C)(C)OC(=O)N(Cc1ccccc1)Cc1ccc(OCc2cccc(NC(=O)c3ccccc3)c2)cc1`: the inhibition is -0.76% (inactive).
Then `Cc1cc(C)n(CCNC(=O)CC2C(=O)NCCN2Cc2ccc(C)o2)n1` (configuration not stated), with -9.7% (inactive); and `O=C(CNC(=O)Cc1ccccc1)NCC(=O)OCC(=O)c1ccccc1Cl`, with 8.72% (inactive).
The value for `CC(=O)N1CC(=O)N(CC(=O)Nc2ccc(Br)cc2)C1=S` was -1.64% (inactive).
Then `O=C(NC(=O)c1ccccc1)Nc1ccccc1O`, with 2.6% (inactive); and `CCN(C[C@H]1N[C@@](Cc2ccccc2)(C(=O)OC)[C@H]2C(=O)N(Cc3ccccc3)C(=O)[C@@H]12)C(=O)c1ccc(C)cc1`, with -6.61% (inactive); and `Cc1cc[n+](-c2[nH]c(=O)sc2/C=N/NC(=O)c2ccccc2[O-])cc1C`, with -1.94% (inactive).
On to `O=C1C(=O)N(CC2COc3ccccc3O2)c2ccccc21` (configuration not stated), for which the inhibition is 19.1% (inactive).
Then `Cc1ccc(O)c(NC(=O)c2cc(-c3ccco3)on2)c1`, with -2.87% (inactive); and `CC[C@@]1(C(=O)OC)N[C@H](CN(C)C(C)=O)[C@@H]2C(=O)N(C)C(=O)[C@@H]21`, with -5.2% (inactive); and `N#CCSc1nc2ccc(N3CCOCC3)cc2c(=O)n1CCc1ccccc1`, with 10.5% (inactive).
Consider `Cc1cc(C)c(S(=O)(=O)N2CCOCC2)cc1C`, for which the inhibition is -10.1% (inactive).
Then `CCOC(=O)C(C)n1nc(-c2ccccc2)c2ccccc2c1=O` (configuration not stated), with -7.97% (inactive); and `CCOc1cc(NC(=S)NCCCN(C)C)c(OCC)cc1NC(=O)C1CC1`, with -8.33% (inactive).
The value for `Cc1ccc(S(=O)(=O)NC(=O)COc2ccccc2C)cc1` was -6.13% (inactive); that for `Cc1nc2nc(COc3ccccc3)[nH]n2c(=O)c1C` was 0.17% (inactive).
The value for `O=C(O)CCCCCCCCCC[n+]1ccccc1` was -10.3% (inactive); that for `CC(CNC(=O)c1ccc(N)cc1)NC(=O)c1ccc(N)cc1` (configuration not stated) was -6.68% (inactive); that for `CC(=O)N(C1=C(Cl)C(=O)c2ccccc2C1=O)c1ccc(C(=O)O)cc1` was 52.2% (active).
In the case of `O=S(=O)(NN=C1CCCCCCC1)c1ccc(Br)cc1`, the inhibition is 3.73% (inactive).
The value for `CCN(CC(=O)Nc1ccc2c(c1)OCO2)S(=O)(=O)c1ccccc1` was -0.97% (inactive); that for `Nc1c(NCCc2ccccc2)c2ccccc2oc1=O` was -1.28% (inactive); that for `Cc1nn(C)c(C)c1NS(=O)(=O)c1ccc(OC(F)(F)F)cc1` was -3.33% (inactive).
Consider `Cc1cc(C)c2oc(C(=O)Nc3ccc(S(=O)(=O)Nc4nccc(C)n4)cc3)cc(=O)c2c1`, for which the inhibition was 0.48% (inactive).
For the compound `NS(=O)(=O)c1ccc(CCNC(=O)c2nc(CS(=O)(=O)c3ccc(Cl)cc3)no2)cc1`, the inhibition is 4.98% (inactive).
Then `COc1ccc2c(c1)C(SCC(=O)NCc1ccccc1)CC(C)(C)O2` (configuration not stated), with 3.48% (inactive).
Then `O=C(O)c1ccc(NS(=O)(=O)c2ccc3c(c2)C(=O)c2cc(S(=O)(=O)Nc4ccc(C(=O)O)cc4)ccc2-3)cc1`, with 2.22% (inactive); and `CCC(=C/c1sc2ccc3ccccc3c2[n+]1C)/C=C1\Sc2ccc3ccccc3c2N1C`, with 45% (active); and `Cc1cc(C(=O)CCl)c(C)n1CC1COc2ccccc2O1` (configuration not stated), with 38.2% (active).
Then `CC(C)(C)c1cc(CN2CCN(CCC#N)CC2)cc(C(C)(C)C)c1O`, with 3.39% (inactive); and `C#CCOCCOCCOCCNc1nc(N2CCN(C(=O)C([C@@H](C)CC)n3cc(C(N)COC(=O)C(F)(F)F)nn3)CC2)nc(N2CCN(C(=O)[C@H](Cc3ccc(O)cc3)n3cc(C(N)[C@H](C)CC)nn3)CC2)n1` (some centres not stated), with 1.5% (inactive).
For `CCCCN(C(=O)c1cccc(N2C(=O)c3ccccc3C2=O)c1)c1c(N)n(CCCC)c(=O)[nH]c1=O`, the inhibition was -1.42% (inactive).
Then `C=CCNC(=O)c1cc2nc(C3CC3)cc(C(F)F)n2n1`, with 14% (inactive); and `COc1ccc(Cl)cc1C(=O)NNC(=O)c1nc2nc(C)cc(C)n2n1`, with 0.07% (inactive); and `Cc1noc(/C=C/c2ccco2)c1S(=O)(=O)N1CCC(C(=O)Nc2ccc(Cl)cn2)CC1`, with -6% (inactive).
The value for `Cc1cccc(-n2ncc3c(=O)[nH]c(SCC(=O)Nc4cc(C)on4)nc32)c1` was -3.1% (inactive); that for `COc1ccc(N(CC(=O)N/N=C/c2cccc3c2OCCO3)S(=O)(=O)c2ccc(NC(C)=O)cc2)cc1` was 38.1% (active).
The value for `O=c1[nH]n2c(-c3ccccc3)nc(O)c2c2ccccc12` was -18.8% (inactive).
For the compound `O=C(Nc1ccc(S(=O)(=O)Nc2ncccn2)cc1)c1cncc(Br)c1`, the inhibition is -5.17% (inactive).
Then `Cc1ccsc1C(=O)OCC(=O)c1cc(C)n(CC2CCCO2)c1C` (configuration not stated), with 1.95% (inactive).
`CN(C(=O)CSc1cccc[n+]1[O-])C1CCCCC1`: the inhibition was -5.14% (inactive).
The value for `CCC(C)c1ccc(O)c(/C=N/O)c1` (configuration not stated) was -1.01% (inactive).
As for `CCCN(CC(=O)Nc1ccccc1C)C(=O)c1ccc(OCC(=O)N2CCOCC2)c(OCC)c1`, the inhibition was -2.45% (inactive).
Consider `CCc1c(Nc2ccccc2Cl)nc(N)[nH]c1=O`, for which the inhibition was -5.05% (inactive).
Consider `Cc1cc2cc3c(N)[nH]nc3nc2cc1C`, for which the inhibition was 1.11% (inactive).
Consider `COc1ccc(CCN2CNc3c(c(=O)n(C)c(=O)n3C)C2)cc1OC`, for which the inhibition is 6.26% (inactive).
The value for `COCCCNC(NC(=O)c1ccc(OC)cc1)C(Cl)(Cl)Cl` (configuration not stated) was -2.25% (inactive).
Then `COC(=O)c1c(C)c(C)nc(N)c1C#N`, with 3.54% (inactive); and `CCc1cc(CNC(=O)CC2C(=O)NCCN2CC2CCCCC2)on1` (configuration not stated), with -15.1% (inactive).
In the case of `CCOc1ccccc1-c1nc(CN2CCC(C(=O)N3CCOCC3)CC2)c(C)o1`, the inhibition is -3.93% (inactive).
The value for `Cc1ccc(CNC(=O)CCNS(=O)(=O)c2cccc3nonc23)cc1` was 10.6% (inactive); that for `COc1ccc2[nH]c3c(c2c1)CCN1C(=O)C(CC(=O)NCc2cccc(C(F)(F)F)c2)C[C@H](C(=O)N2CCOCC2)[C@@]31C` (some centres not stated) was 5.85% (inactive).
For `Cc1cccc([C@@H]2[C@@H]3C(=O)N(C)C(=O)[C@@H]3[C@@H]3C(=O)Nc4ccccc4C(=O)N23)c1`, the inhibition was -0.25% (inactive).
`Cc1ccc(Nc2nnc(SC(C)C(=O)NC3CC3)s2)cc1` (configuration not stated): the inhibition was -5.42% (inactive).
Then `O=C(CC1NCCc2ccccc21)Nc1cccc(Cl)c1` (configuration not stated), with 8.29% (inactive); and `Cc1cc(Cl)ccc1NC(=S)N1CCC(C(N)=O)(N2CCCCC2)CC1`, with -7.07% (inactive).
Then `Cc1ccc(-c2cnc(NC(=O)CCC(=O)N(C)Cc3ccccc3)n2C)cc1`, with -3.47% (inactive); and `O=C1C(=O)N(CCCN2CCOCC2)C(c2ccc([N+](=O)[O-])cc2)/C1=C(\O)c1ccc2c(c1)OCCO2` (configuration not stated), with -4.72% (inactive).
